Experiments:
HepG2 = assay: Cytotoxicity against human HepG2 cells measured after 24 hrs by MTT assay; type: functional, cell-based; details: HepG2, 24 h
Summary of the method: (§1)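 Cells were kept in RPMI 1640 with 10% FBS, penicillin and streptomycin at 37°C in 5% CO2. Seeding was given for A375 only, at 1×10^4/well. After 24 h, cells were exposed to compounds for 24 h; compounds were dissolved in DMSO and diluted in medium containing 0.1% DMSO. Cells were washed, given 5 mg/mL MTT for 4 h, and formazan was dissolved in DMSO and read at 492 nm. Three independent experiments were run in triplicate, with IC50 taken from viability curves.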

[1] = Cytotoxicity against HELF cells measured after 24 hrs by MTT assay; type: cell-based; details: Homo sapiens; summary of the method: as §1
BGC-823 = assay: Cytotoxicity against human BGC823 cells measured after 24 hrs by MTT assay; type: functional, cell-based; details: BGC-823, 24 h; summary of the method: as §1
A-375 [2] = assay: Cytotoxicity against human A375 cells measured after 24 hrs by MTT assay; type: functional, cell-based; details: A-375, 24 h; summary of the method: as §1
HeLa [3] = assay: Induction of apoptosis in human HeLa cells assessed as live cells at 1 uM measured after 24 hrs by Annexin V-FITC/propidium iodide staining based flow cytometry (reference value: 99.9 %); type: functional
A-375 [4] = assay: Induction of apoptosis in human A375 cells assessed as chromatin condensation measured after 24 hrs by DAPI staining based fluorescence microscopic analysis; type: functional, cell-based
Summary of the method: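 A375 cells were treated with 1, 2 or 4 μM for 24 h, washed, and fixed in cold methanol:acetic acid (3:1) for 10 min. They were stained with 1 μg/mL DAPI at 37°C for 5 min and imaged by fluorescence microscopy at 364 nm, 400×, for nuclear morphology.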

HeLa [5] = assay: Induction of apoptosis in human HeLa cells assessed as late apoptotic cells at 1 uM measured after 24 hrs by Annexin V-FITC/propidium iodide staining based flow cytometry (reference value: 0.058 %); type: functional
HeLa [6] = assay: Induction of apoptosis in human HeLa cells assessed as early apoptotic cells at 1 uM measured after 24 hrs by Annexin V-FITC/propidium iodide staining based flow cytometry (reference value: 0.078 %); type: functional
HeLa [7] = assay: Induction of apoptosis in human HeLa cells assessed as necrotic cells at 1 uM measured after 24 hrs by Annexin V-FITC/propidium iodide staining based flow cytometry relative to control; type: functional
A-375 [8] = assay: Induction of apoptosis in human A375 cells assessed as increase in caspase-3 expression measured after 24 hrs by Western blot analysis; type: functional, cell-based
Summary of the method: (§2)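 A375 cells were treated for 24 h at 5 or 10 μM. Lysates were clarified at 12,000 g for 5 min at 4°C and protein measured by BCA. Equal protein was run on 10% SDS-PAGE and transferred to PVDF. Primary antibodies (1:1000) were applied overnight at 4°C, then secondary (1:5000) for 2 h at 37°C. Detection was by chemiluminescence with densitometry, GAPDH as internal reference.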

A-375 [9] = assay: Induction of apoptosis in human A375 cells assessed as increase in P53 expression measured after 24 hrs by Western blot analysis; type: functional, cell-based; summary of the method: as §2
A-375 [10] = assay: Induction of apoptosis in human A375 cells assessed as increase in intracellular ROS production at 1 uM measured after 24 hrs by DCF-DA fluorescence dye based flow cytometry relative to control; type: functional
Summary of the method: (§3)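 A375 cells were exposed to treatments for 24 h and washed with PBS. They were loaded with 20 µM DCF-DA in serum-free DMEM at 37°C for 30 min, washed with ice-cold PBS and harvested. Mean DCF fluorescence was measured by flow cytometry as the ROS level; n=3, mean±SD, relative to untreated cells.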

A-375 [11] = assay: Induction of apoptosis in human A375 cells assessed as increase in intracellular ROS production at 2 uM measured after 24 hrs by DCF-DA fluorescence dye based flow cytometry relative to control; type: functional; summary of the method: as §3
A-375 [12] = assay: Induction of apoptosis in human A375 cells assessed as increase in intracellular ROS production measured after 24 hrs by DCF-DA fluorescence dye based flow cytometry; type: functional, cell-based; summary of the method: as §3
A-375 [13] = assay: Induction of apoptosis in human A375 cells assessed as loss of mitochondrial membrane potential measured after 30 mins by DiOC6 dye based flow cytometry; type: functional, cell-based
Summary of the method: (§4)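 A375 cells were treated at 0, 1, 2 or 4 μM, then loaded with 50 nM DiOC6 in serum-free DMEM at 37°C for 30 min. Cells were washed twice with ice-cold PBS, harvested and analysed by flow cytometry. ΔΨm is expressed as percent change versus untreated cells, as mean±SD of three determinations.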

A-375 [14] = assay: Induction of apoptosis in human A375 cells assessed as decrease in mitochondrial membrane potential at 1 uM measured after 30 mins by DiOC6 dye based flow cytometry relative to control; type: functional; set-up: scale not given: the % may be the effect or the level left; summary of the method: as §4
A-375 [15] = assay: Induction of apoptosis in human A375 cells assessed as decrease in mitochondrial membrane potential at 4 uM measured after 30 mins by DiOC6 dye based flow cytometry relative to control; type: functional; set-up: scale not given: the % may be the effect or the level left; summary of the method: as §4
[16] = Drug uptake in mitochondria of human A375 cells at 2 uM measured after 24 hrs by Mito-Tracker Green staining based laser confocal microscopic analysis; type: ADME
Summary of the method: (§5)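 A375 cells were plated at 10^5 cells/mL for 24 h to about 70% confluence. They were exposed to 2 μM at 37°C for 24 h, washed, then stained with 100 nM Mito-Tracker Green (488 nm) for 30 min. After PBS washes, compound fluorescence (568 nm) and the mitochondrial stain were imaged by laser confocal microscopy.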

[17] = Drug uptake in nucleus of human A375 cells at 2 uM measured after 24 hrs by Mito-Tracker Green staining based laser confocal microscopic analysis; type: ADME; summary of the method: as §5
HeLa [18] = assay: Reduction in mitochondrial membrane potential in mitochondria isolated from human HeLa cells measured after 2 hrs by DiOC6 dye based HSFCM analysis; type: functional, cell-based
Summary of the method: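 Mitochondria isolated from HeLa cells were treated at 0, 1, 10, 50 or 100 µM for 2 h at 37°C and washed with MT buffer. They were stained with 500 nM DiOC6 for 15 min at 37°C, washed twice and resuspended in MT buffer. Analysis was on a laboratory-built high-sensitivity flow cytometer, recording median and mean green fluorescence against drug concentration.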

With COCCOCC[N+](CCOCCOC)(CCOCCOC)Cc1cc(OC)c2c(c1)C(=O)c1cc(OC)cc(OC)c1C2=O the IC50 (HepG2) was greater than 100 µM, the IC50 [1] was greater than 100 µM and the IC50 (BGC-823) was greater than 100 µM. For the same compound, the IC50 (A-375 [2]) was greater than 100 µM.
With CCCCCCCCC[N+](C)(CCCCCCCCC)Cc1cc(O)c2c(c1)C(=O)c1cc(OC)cc(O)c1C2=O the IC50 (HepG2) was 7.39 µM, the IC50 [1] was 9.83 µM and the IC50 (BGC-823) was 3.93 µM. For the same compound, the IC50 (A-375 [2]) was 2.63 µM.
CCCCCCCC[N+](CCCCCCCC)(CCCCCCCC)Cc1cc(OC)c2c(c1)C(=O)c1cc(OC)cc(OC)c1C2=O showed an IC50 (HepG2) of 5.45 µM, an IC50 [1] of 4.5 µM and an IC50 (BGC-823) of 5 µM. For the same compound, the IC50 (A-375 [2]) was 3.46 µM.
CCCCCCCC[N+](C)(CCCCCCCC)Cc1ccc2c(c1)C(=O)c1ccccc1C2=O gave an IC50 (HepG2) of 2.08 µM and an IC50 [1] of 8.46 µM.
Work on CCCCCCCCCC[N+](C)(CCCCCCCCC)Cc1cc(O)c2c(c1)C(=O)c1cc(OC)cc(O)c1C2=O (stereo not given) yielded an IC50 (HepG2) of 3.97 µM, an IC50 [1] of 9.56 µM and an IC50 (BGC-823) of 3.85 µM. It also gave an IC50 (A-375 [2]) of 2.2 µM.
Work on CCCCCCCCCC[N+](C)(CCCCCCCCCC)Cc1ccc2c(c1)C(=O)c1ccccc1C2=O yielded an IC50 (HepG2) of 1.57 µM and an IC50 [1] of 5.84 µM.
In the case of Cc1cc(O)c2c(c1)C(=O)c1cc(O)cc(O)c1C2=O [EMODIN], the IC50 (HepG2) is reported as greater than 50 µM, the IC50 [1] is reported as 46.3 µM and the IC50 (BGC-823) is reported as greater than 50 µM. The IC50 (A-375 [2]) was 44.9 µM.
With CC(=O)O[C@H]1C(=O)[C@@]2(C)[C@H]([C@H](OC(=O)c3ccccc3)[C@]3(O)C[C@H](OC(=O)[C@H](O)[C@@H](NC(=O)c4ccccc4)c4ccccc4)C(C)=C1C3(C)C)[C@]1(OC(C)=O)CO[C@@H]1C[C@@H]2O [PACLITAXEL] the IC50 (A-375 [2]) was 11.3 µM.
In the case of CCCCCCCCC[N+](C)(C)Cc1cc(O)c2c(c1)C(=O)c1cc(OC)cc(O)c1C2=O, the IC50 (HepG2) is reported as 10.4 µM, the IC50 [1] is reported as 21.6 µM and the IC50 (BGC-823) is reported as 9.76 µM. It also gave an IC50 (A-375 [2]) of 9.87 µM.
Compound CCCCCCCC[N+](C)(CCCCCCCC)Cc1cc(O)c2c(c1)Cc1cc(O)cc(O)c1C2=O has an IC50 (HepG2) greater than 100 µM and an IC50 [1] greater than 100 µM.
For CCCCCCCCC[N+](C)(CCCCCCCC)Cc1cc(O)c2c(c1)C(=O)c1cc(OC)cc(O)c1C2=O.[Br-] (stereo not given), the Activity (HeLa [3]) was 3.73%, the Activity (A-375 [4]) was “Dose-dependent effect” and the IC50 (HepG2) was 4.12 µM. For the same compound, the IC50 [1] was 9.65 µM, the IC50 (BGC-823) was 2.79 µM and the IC50 (A-375 [2]) was 1.39 µM. For the same compound, the Activity (HeLa [5]) was 60.8%, the Activity (HeLa [6]) was 0.444% and the Activity (HeLa [7]) was 35%. For the same compound, the Activity (A-375 [8]) was “Dose-dependent effect”, the Activity (A-375 [9]) was “Dose-dependent effect” and the “fold change (FC)” value (A-375 [10]) was 2.7. The “fold change (FC)” value (A-375 [11]) was 5.8, the Activity (A-375 [12]) was “Dose-dependent effect” and the Activity (A-375 [13]) was “Dose-dependent effect”. For the same compound, the Activity (A-375 [14]) was 25%, the Activity (A-375 [15]) was 38% and the Drug uptake [16] was “Active”. For the same compound, the Drug uptake [17] was “Not Active” and the Activity (HeLa [18]) was “Dose-dependent effect”.
CCCCCCCCC[N+](C)(CCOCCOCCO)Cc1cc(OC)c2c(c1)C(=O)c1cc(OC)cc(OC)c1C2=O (stereo not given) gave an IC50 (HepG2) of 37.7 µM, an IC50 [1] of 40.4 µM and an IC50 (BGC-823) of 32.7 µM. The IC50 (A-375 [2]) was 28.9 µM.
